Activity calls are given as the source filed them. The calls are words filed in the database; no cut-off is given here.
Legend:
Salmonella typhimurium [1] = test: Inhibition of Salmonella enterica serovar Typhimurium TT16729 invasion in MDCK cells at 20 uM by gentamycin protection assay; type: functional, organism-based; conditions: Salmonella enterica subsp. enterica serovar Typhimurium
Outline: (§1)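 Bacteria grown in LB (overnight, then 1:10 subculture 3 h, 37°C, closed tubes) with compound at 20 µM or DMSO, then seeded on MDCK cells in HEPES-DMEM, MOI 10:1. Gentamicin 50 µg/ml for 45 min; cells lysed at 2 h with 0.5% deoxycholate; invasion = CFU at 2 h / CFU seeded, as percentage of input.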

Salmonella typhimurium [2] = test: Antibacterial activity against Salmonella enterica serovar Typhimurium TT16729 at 20 uM to 40 uM; type: functional, organism-based; conditions: Salmonella enterica subsp. enterica serovar Typhimurium
MDCK = test: Cytotoxicity against MDCK cells at 20 uM to 40 uM; type: cell-based, Canis lupus familiaris; conditions: dog
Salmonella typhimurium [3] = test: Antibacterial activity against Salmonella enterica serovar Typhimurium TT16729 assessed as inhibition of SPI1 protein secretion T3SS-mediated invasion in MDCK cells at 20 uM; type: functional, organism-based; conditions: Salmonella enterica subsp. enterica serovar Typhimurium; outline: as §1
Salmonella typhimurium [4] = test: Antibacterial activity against Salmonella enterica serovar Typhimurium TT16729 motility assessed as reduction of swimming zone on soft agar plates at 40 uM; type: functional, Salmonella enterica subsp. enterica serovar Typhimurium
Outline: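 Swimming motility on soft agar (tryptone 10 g/liter, NaCl 5 g/liter, 0.3% agar) prepared 1 day ahead, compound at 40 µM final; 20 µl overnight culture inoculated into agar; zone diameter read after 8 h at 37°C.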

Salmonella typhimurium [5] = test: Antibacterial activity against Salmonella enterica serovar Typhimurium TT16729 in mouse RAW264.7 cells assessed as increase in nitric oxide level at 40 uM after 16 hrs; type: functional, organism-based; conditions: Salmonella enterica subsp. enterica serovar Typhimurium
Outline: (§2)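 Opsonized bacteria infect RAW264.7 macrophages (MOI 10:1, gentamicin protection); compound or DMSO present in media from 1 h postinfection. Nitrite accumulated in culture medium at 16 h postinfection measured with Griess reagent (OD525), converted to µM against sodium nitrite standards.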

Salmonella typhimurium [6] = test: Antibacterial activity against Salmonella enterica serovar Typhimurium TT16729 expressing SPI1 effector protein assessed as increase in beta-lactamase activity in cytosolic fraction at 20 uM by immunoblotting; type: functional, organism-based; conditions: Salmonella enterica subsp. enterica serovar Typhimurium
Outline: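 TT16729 carrying pAUN-1 (SipB–β-lactamase fusion) grown to invasiveness in kanamycin LB, then 2 h in DMEM with kanamycin, L-glutamine and HEPES; compound 20 µM in all steps, DMSO control. Cells lysed (freeze-thaw, lysozyme 1 mg/ml 1 h 4°C, sonication), 5,000 x g clearing, then 50,000 x g 1 h. Cytosolic fraction assayed by nitrocefin (50 µg/ml, PBS) cleavage at A486, per min per OD600 or µg protein.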

Salmonella typhimurium [7] = test: Antibacterial activity against Salmonella enterica serovar Typhimurium TT16729 expressing SPI1 effector protein assessed as localization of SipB-beta-lactamase fusion protein in osmotic shock sample at 20 uM by immunoblotting; type: functional, organism-based; conditions: Salmonella enterica subsp. enterica serovar Typhimurium
Salmonella typhimurium [8] = test: Antibacterial activity against Salmonella enterica serovar Typhimurium TT16729 assessed as decrease in transcription of lacZ-hilA at 40 uM; type: functional, organism-based; conditions: Salmonella enterica subsp. enterica serovar Typhimurium
Salmonella typhimurium [9] = test: Antibacterial activity against Salmonella enterica serovar Typhimurium TT16729 assessed as decrease in transcription of lacZ-prgH at 40 uM; type: functional, organism-based; conditions: Salmonella enterica subsp. enterica serovar Typhimurium
Salmonella typhimurium [10] = test: Antibacterial activity against Salmonella enterica serovar Typhimurium TT16729 assessed as decrease in transcription of lacZ-sipC at 40 uM; type: functional, organism-based; conditions: Salmonella enterica subsp. enterica serovar Typhimurium
Salmonella typhimurium [11] = test: Antibacterial activity against Salmonella enterica serovar Typhimurium TT16729 assessed as decrease in spvA-lacZ expression at 40 uM; type: functional, organism-based; conditions: Salmonella enterica subsp. enterica serovar Typhimurium
Salmonella typhimurium [12] = test: Antibacterial activity against Salmonella enterica serovar Typhimurium TT16729 in mouse RAW264.7 cells assessed as reduction of intracellular bacterial replication at 40 uM after 16 hrs; type: functional, organism-based; conditions: Salmonella enterica subsp. enterica serovar Typhimurium
Outline: (§3)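 RAW264.7 cells in RPMI/10% FBS infected at MOI 10:1 with LB-agar-grown, mouse-serum-opsonized bacteria; gentamicin 50 µg/ml for 45 min, then 10 µg/ml. Compound added to killing and maintenance media from 1 h postinfection onward. Hypotonic lysis at 2 and 16 h; growth yield = CFU 16 h / CFU 2 h.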

Salmonella typhimurium [13] = test: Antibacterial activity against Salmonella enterica serovar Typhimurium 14028 in mouse RAW264.7 cells assessed as reduction of intracellular bacterial replication at 40 uM after 16 hrs; type: functional, organism-based; conditions: Salmonella enterica subsp. enterica serovar Typhimurium; outline: as §3
Salmonella typhimurium [14] = test: Antibacterial activity against Salmonella enterica serovar Typhimurium 14028 in mouse RAW264.7 cells assessed as increase in nitric oxide level at 40 uM after 16 hrs; type: functional, organism-based; conditions: Salmonella enterica subsp. enterica serovar Typhimurium; outline: as §2
RAW264.7 = test: Effect on nitric oxide production in mouse RAW264.7 cells; type: functional, cell-based
Salmonella typhimurium [15] = test: Antibacterial activity against Salmonella enterica serovar Typhimurium 14028 assessed as reduction in sseJ-HA fusion protein secretion in hexadecane extracted fraction at 20 and 40 uM by immunoblotting; type: functional, organism-based; conditions: Salmonella enterica subsp. enterica serovar Typhimurium
Outline: (§4)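 Strain 14028 grown overnight in low-pH minimal medium MM5.8 (SPI2-inducing) with compound or DMSO control; whole cells, hexadecane-extractable fraction and cell-free supernatant separated, volumes normalized by OD600, supernatant proteins TCA-precipitated; SseJ-HA detected by immunoblot on 12% SDS-PAGE with anti-HA monoclonal antibody (1:1,000) and chemiluminescence.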

Salmonella typhimurium [16] = test: Antibacterial activity against Salmonella enterica serovar Typhimurium 14028 assessed as increase in sseJ-HA fusion protein secretion in bacterial cell containing fraction at 20 and 40 uM by immunoblotting; type: functional, organism-based; conditions: Salmonella enterica subsp. enterica serovar Typhimurium; outline: as §4
Salmonella typhimurium [17] = test: Antibacterial activity against Salmonella enterica serovar Typhimurium 14028 assessed as inhibition of sseJ-HA fusion protein secretion by immunoblotting; conditions: Salmonella enterica subsp. enterica serovar Typhimurium
Salmonella typhimurium [18] = test: Antibacterial activity against Salmonella enterica serovar Typhimurium TT16729 assessed as reduction in expression of bacterial cell bound flagellin at 40 uM by SDS-PAGE; type: functional, organism-based; conditions: Salmonella enterica subsp. enterica serovar Typhimurium
Outline: (§5)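 Bacteria grown 16–18 h in LB with compound (40 or 80 µM) or DMSO; flagellin released by 150 mM NaCl/10 mM HCl for 5 min at room temperature, bacteria removed by centrifugation, supernatant proteins TCA-precipitated and run on 9% SDS-PAGE; loading normalized by OD600.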

Salmonella typhimurium [19] = test: Antibacterial activity against Salmonella enterica serovar Typhimurium TT16729 assessed as reduction in expression of bacterial cell bound flagellin at 80 uM by SDS-PAGE; type: functional, organism-based; conditions: Salmonella enterica subsp. enterica serovar Typhimurium; outline: as §5
Salmonella typhimurium [20] = test: Antibacterial activity against Salmonella enterica serovar Typhimurium TT16729 infected mouse RAW264.7 cells assessed as increase in nitric oxide level at 40 uM after 16 hrs in presence of tetracyclin; type: functional, organism-based; conditions: Salmonella enterica subsp. enterica serovar Typhimurium
Outline: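 RAW264.7 cells infected with opsonized strain TT16729 (MOI 10:1, gentamicin protection), compound in medium from 1 h postinfection; bacterial protein synthesis blocked with tetracycline at 2 h postinfection. Medium nitrite measured at 16 h by Griess reagent (OD525) against sodium nitrite standards.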

Salmonella typhimurium [21] = test: Antibacterial activity against Salmonella enterica serovar Typhimurium TT16729 in mouse RAW264.7 cells assessed as increase in intracellular bacterial replication at 40 uM after 16 hrs; type: functional, organism-based; conditions: Salmonella enterica subsp. enterica serovar Typhimurium; outline: as §3
Salmonella typhimurium [22] = test: Antibacterial activity against Salmonella enterica serovar Typhimurium 14028 in mouse RAW264.7 cells assessed as reduction of nitric oxide level at 40 uM after 16 hrs; type: functional, organism-based; conditions: Salmonella enterica subsp. enterica serovar Typhimurium; outline: as §2

| SMILES | Activity (Salmonella typhimurium [1]) | Activity (Salmonella typhimurium [2]) | Activity (MDCK) | Activity (Salmonella typhimurium [3]) | Activity (Salmonella typhimurium [4]) [cm] | also measured |
| --- | --- | --- | --- | --- | --- | --- |
| O=C(N/N=C/c1ccc(O)c(O)c1O)c1ccco1 | Active | inactive | Non-toxic | Active | 2.9 |  |
| O=C(N/N=C/c1ccc(O)c(O)c1O)c1ccccc1 | Active | inactive | Non-toxic | Active | 3.3 |  |
| O=C(N/N=C/c1cc(Br)cc(Br)c1O)c1cccnc1 | Active | inactive | Non-toxic | Active | 2.7 | Activity (Salmonella typhimurium [5]): Active; Activity (Salmonella typhimurium [6]): Active; Activity (Salmonella typhimurium [7]): inactive; Activity (Salmonella typhimurium [8]): Active; Activity (Salmonella typhimurium [9]): Active; Activity (Salmonella typhimurium [10]): Active; Activity (Salmonella typhimurium [11]): Active; Activity (Salmonella typhimurium [12]): Active; Activity (Salmonella typhimurium [13]): Active; Activity (Salmonella typhimurium [14]): Active; Activity (RAW264.7): inactive; Activity (Salmonella typhimurium [15]): Active; Activity (Salmonella typhimurium [16]): inactive; Activity (Salmonella typhimurium [17]): Active |
| NC(=O)C(=O)N/N=C/c1cc(Br)ccc1O | Active | inactive | Non-toxic | Active | 1.7 | Activity (Salmonella typhimurium [18]): Active; Activity (Salmonella typhimurium [19]): Active |
| O=C(N/N=C/c1cc(Br)cc(Br)c1O)c1ccc([N+](=O)[O-])cc1 | Active | inactive | Non-toxic | Active | 2.9 |  |
| O=C(N/N=C/c1cc(Br)ccc1O)c1cccnc1 | Active | inactive | Non-toxic | Active | 2.4 | Activity (Salmonella typhimurium [18]): Active |
| CCOc1cccc(/C=N/NC(=O)C(N)=O)c1O | Active | inactive | Non-toxic | Active | 2.7 | Activity (Salmonella typhimurium [19]): inactive |
| O=C(N/N=C/c1c(O)ccc2ccccc12)c1ccc(Cl)cc1 | Active | inactive | Non-toxic | Active | 3.1 | Activity (RAW264.7): inactive; Activity (Salmonella typhimurium [20]): Active; Activity (Salmonella typhimurium [15]): Active; Activity (Salmonella typhimurium [16]): inactive; Activity (Salmonella typhimurium [21]): Active; Activity (Salmonella typhimurium [22]): Active; Activity (Salmonella typhimurium [17]): Active |
| O=C(N/N=C/c1cc(Cl)cc(Cl)c1O)c1ccccc1 | Active | inactive | Non-toxic | Active | 2.7 |  |

From ChEMBL document CHEMBL1155175, “Salicylidene acylhydrazides that affect type III protein secretion in Salmonella enterica serovar typhimurium” (Antimicrob Agents Chemother, 2007)
